How the values were obtained:
Type in all cases: functional
Enterococcus faecalis [1] = assay: Antibacterial activity against VanA-resistant Enterococcus faecalis
Procedure, shortened: (§1)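 Broth microdilution MIC per CLSI guidelines, incubated at 35°C. Cation-adjusted Mueller-Hinton broth for nonfastidious organisms and staphylococci. Streptococci tested in the same broth with 3% lysed horse blood. Anaerobes tested in supplemented Brucella broth inside an anaerobe chamber (5% CO2, 5% H2, 90% N2), read after 48 h. Strains were mainly recent clinical isolates with confirmed identity.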

Prevotella buccae = assay: Antibacterial activity against Prevotella buccae; settings: Segatella buccae
Procedure, shortened: (§2)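 Anaerobic broth microdilution MIC following CLSI guidelines, in supplemented Brucella broth. Run in an anaerobe chamber under 5% CO2, 5% H2 and 90% N2 at 35°C, and read after 48 h. Reported as MIC range, MIC50 and MIC90.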

Citrobacter koseri = assay: Antibacterial activity against Citrobacter diversus
Procedure, shortened: (§3)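 Broth microdilution MIC following CLSI guidelines, in cation-adjusted Mueller-Hinton broth, incubated at 35°C. Recent clinical isolates and reference strains, with identity confirmed by automated and standard microbiological methods. Results reported as MIC range, MIC50 and MIC90.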

Citrobacter freundii = assay: Antibacterial activity against Citrobacter freundii; procedure, shortened: as §3
Morganella morganii = assay: Antibacterial activity against Morganella morganii; procedure, shortened: as §3
Streptococcus agalactiae = assay: Antibacterial activity against Streptococcus agalactiae
Procedure, shortened: (§4)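 Broth microdilution MIC following CLSI guidelines, in cation-adjusted Mueller-Hinton broth containing 3% lysed horse blood, incubated at 35°C. Clinical isolates with identity confirmed. Reported as MIC range, MIC50 and MIC90.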

Acinetobacter sp. = assay: Antibacterial activity against Acinetobacter sp.; procedure, shortened: as §3
Fusobacterium nucleatum = assay: Antibacterial activity against Fusobacterium nucleatum; procedure, shortened: as §2
[2] = system: Staphylococcus saprophyticus; assay: Antibacterial activity against Staphylococcus saprophyticus; procedure, shortened: as §3
Enterococcus faecalis [3] = assay: Antibacterial activity against Enterococcus faecalis; procedure, shortened: as §1
Corynebacterium jeikeium = assay: Antibacterial activity against Corynebacterium jeikeium; procedure, shortened: as §4
Streptococcus pneumoniae [4] = assay: Antibacterial activity against penicillin-susceptible Streptococcus pneumoniae; procedure, shortened: as §1
Corynebacterium sp. = assay: Antibacterial activity against Corynebacterium sp.; procedure, shortened: as §4
Neisseria meningitidis = assay: Antibacterial activity against Neisseria meningitidis
Procedure, shortened: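 MIC by broth microdilution in gonococcal broth, incubated at 35°C in 5% CO2. Reported as MIC range, MIC50 and MIC90.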

Klebsiella oxytoca = assay: Antibacterial activity against Klebsiella oxytoca; procedure, shortened: as §3
Enterobacter cloacae = assay: Antibacterial activity against Enterobacter cloacae; procedure, shortened: as §3
Bacteroides ovatus = assay: Antibacterial activity against Bacteroides ovatus; procedure, shortened: as §2
Staphylococcus warneri = assay: Antibacterial activity against Staphylococcus warneri; procedure, shortened: as §3
Shigella dysenteriae = assay: Antibacterial activity against Shigella dysenteriae
Streptococcus pneumoniae [5] = assay: Antibacterial activity against penicillin-resistant Streptococcus pneumoniae; procedure, shortened: as §1
[6] = system: Peptoniphilus asaccharolyticus; assay: Antibacterial activity against Peptostreptococcus asaccharolyticus; procedure, shortened: as §2
Haemophilus influenzae [7] = assay: Antibacterial activity against beta-lactamase positive Haemophilus influenzae
Procedure, shortened: (§5)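 Broth microdilution MIC following CLSI guidelines, in Haemophilus test medium at 35°C.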

Staphylococcus aureus [8] = assay: Antibacterial activity against vancomycin-intermediate Staphylococcus aureus; procedure, shortened: as §1
[9] = system: Bacteroides thetaiotaomicron; assay: Antibacterial activity against Bacteroides thetaiotaomicron; procedure, shortened: as §2
Prevotella corporis = assay: Antibacterial activity against Prevotella corporis; procedure, shortened: as §2
[10] = system: Staphylococcus haemolyticus; assay: Antibacterial activity against Staphylococcus haemolyticus; procedure, shortened: as §4
Escherichia coli = assay: Antibacterial activity against Escherichia coli; procedure, shortened: as §3
Enterococcus faecalis [11] = assay: Antibacterial activity against VanB-resistant Enterococcus faecalis; procedure, shortened: as §1
Hoylesella oralis = assay: Antibacterial activity against Prevotella oralis; procedure, shortened: as §2
Streptococcus pyogenes = assay: Antibacterial activity against Streptococcus pyogenes
Procedure, shortened: (§6)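 Broth microdilution MIC following CLSI guidelines, in cation-adjusted Mueller-Hinton broth with 3% lysed horse blood. Plates incubated at 35°C. Clinical isolates and reference strains, with identity confirmed by standard microbiological methods.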

Streptococcus salivarius = assay: Antibacterial activity against Streptococcus salivarius; procedure, shortened: as §6
Streptococcus mitis = assay: Antibacterial activity against Streptococcus mitis; procedure, shortened: as §6
Pseudomonas aeruginosa = assay: Antibacterial activity against Pseudomonas aeruginosa; procedure, shortened: as §3
Finegoldia magna = assay: Antibacterial activity against Peptostreptococcus magnus; procedure, shortened: as §2
Staphylococcus aureus [12] = assay: Antibacterial activity against oxacillin and levofloxacin-resistant Staphylococcus aureus; procedure, shortened: as §1
[13] = system: Staphylococcus epidermidis; assay: Antibacterial activity against oxacillin-susceptible Staphylococcus epidermidis
Procedure, shortened: (§7)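 MIC by CLSI broth microdilution for nonfastidious organisms, in cation-adjusted Mueller-Hinton broth incubated at 35°C.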

Streptococcus equinus = assay: Antibacterial activity against Streptococcus bovis; procedure, shortened: as §6
Haemophilus influenzae [14] = assay: Antibacterial activity against beta-lactamase negative Haemophilus influenzae; procedure, shortened: as §5
Staphylococcus aureus [15] = assay: Antibacterial activity against oxacillin-resistant Staphylococcus aureus; procedure, shortened: as §1
Enterococcus faecium = assay: Antibacterial activity against VanB-resistant Enterococcus faecium; procedure, shortened: as §1
Proteus mirabilis = assay: Antibacterial activity against Proteus mirabilis; procedure, shortened: as §3
Fusobacterium sp. = assay: Antibacterial activity against Fusobacterium sp.; procedure, shortened: as §2
Burkholderia cepacia = assay: Antibacterial activity against Burkholderia cepacia; procedure, shortened: as §3
Legionella pneumophila = assay: Antibacterial activity against Legionella pneumophila
Procedure, shortened: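 Broth microdilution MIC per CLSI guidelines, run in buffered yeast extract α-ketoglutarate broth at 35°C and read after 48 h.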

Streptococcus viridans = assay: Antibacterial activity against Streptococcus viridans; procedure, shortened: as §6
[16] = system: Staphylococcus epidermidis; assay: Antibacterial activity against oxacillin-resistant Staphylococcus epidermidis; procedure, shortened: as §1
Staphylococcus aureus [17] = assay: Antibacterial activity against oxacillin-susceptible Staphylococcus aureus; procedure, shortened: as §7

C[C@H]1NCc2cc(-c3ccc4c(=O)c(C(=O)O)cn(C5CC5)c4c3OC(F)F)ccc21 [GARENOXACIN]
0.008 µg/mL: MIC50 (Haemophilus influenzae [14]) | MIC90 (Legionella pneumophila)
1 µg/mL: MIC90 (Prevotella buccae) | MIC50 (Citrobacter freundii) | MIC (Staphylococcus aureus [8]) | MIC90 (Prevotella corporis) | MIC90 (Escherichia coli) | MIC90 (Hoylesella oralis)
0.25 µg/mL: MIC50 (Prevotella buccae) | MIC90 (Citrobacter koseri) | MIC50 (Corynebacterium jeikeium) | MIC90 (Corynebacterium jeikeium) | MIC50 (Corynebacterium sp.) | MIC50 (Prevotella corporis) | MIC50 (Hoylesella oralis) | MIC90 (Streptococcus pyogenes) | MIC90 (Streptococcus salivarius) | MIC90 (Streptococcus mitis) | MIC50 (Streptococcus equinus) | MIC90 (Streptococcus equinus) | MIC90 (Streptococcus viridans)
16 µg/mL: MIC90 (Acinetobacter sp.) | MIC90 (Proteus mirabilis)
8 µg/mL: MIC90 (Enterococcus faecalis [11])
64 µg/mL: MIC90 (Corynebacterium sp.)
32 µg/mL: MIC90 (Morganella morganii) | MIC50 (Burkholderia cepacia) | MIC90 [16]
> 64 µg/mL: MIC90 (Citrobacter freundii) | MIC90 (Pseudomonas aeruginosa) | MIC90 (Burkholderia cepacia)
0.004 µg/mL: MIC50 (Neisseria meningitidis) | MIC90 (Neisseria meningitidis)
4 µg/mL: MIC90 (Enterococcus faecalis [3]) | MIC90 (Bacteroides ovatus) | MIC90 [9] | MIC90 [10] | MIC90 (Staphylococcus aureus [12]) | MIC (Enterococcus faecium)
0.002 µg/mL: MIC50 (Legionella pneumophila)
0.03 µg/mL: MIC50 [2] | MIC (Staphylococcus warneri) | MIC50 (Shigella dysenteriae) | MIC50 (Streptococcus pneumoniae [5]) | MIC90 (Haemophilus influenzae [7]) | MIC90 (Haemophilus influenzae [14])
0.5 µg/mL: MIC50 (Proteus mirabilis)
0.015 µg/mL: MIC [6] | MIC50 (Haemophilus influenzae [7]) | MIC (Finegoldia magna)
0.06 µg/mL: MIC90 [2] | MIC50 [10] | MIC50 (Escherichia coli) | MIC [13] | MIC50 (Staphylococcus aureus [17]) | MIC90 (Staphylococcus aureus [17])
0.125 µg/mL: MIC50 (Citrobacter koseri) | MIC50 (Streptococcus agalactiae) | MIC90 (Streptococcus agalactiae) | MIC50 (Acinetobacter sp.) | MIC (Fusobacterium nucleatum) | MIC50 (Streptococcus pneumoniae [4]) | MIC90 (Streptococcus pneumoniae [4]) | MIC50 (Klebsiella oxytoca) | MIC50 (Enterobacter cloacae) | MIC90 (Shigella dysenteriae) | MIC90 (Streptococcus pneumoniae [5]) | MIC50 (Streptococcus pyogenes) | MIC50 (Streptococcus salivarius) | MIC50 (Streptococcus mitis) | MIC (Fusobacterium sp.) | MIC50 (Streptococcus viridans)
2 µg/mL: MIC (Enterococcus faecalis [1]) | MIC50 (Morganella morganii) | MIC50 (Enterococcus faecalis [3]) | MIC90 (Klebsiella oxytoca) | MIC90 (Enterobacter cloacae) | MIC50 (Bacteroides ovatus) | MIC50 [9] | MIC50 (Enterococcus faecalis [11]) | MIC50 (Pseudomonas aeruginosa) | MIC50 (Staphylococcus aureus [12]) | MIC50 (Staphylococcus aureus [15]) | MIC90 (Staphylococcus aureus [15]) | MIC50 [16]

COc1c(N2CCNC(C)C2)c(F)cc2c(=O)c(C(=O)O)cn(C3CC3)c12 (stereo not given) [GATIFLOXACIN]
16 µg/mL: MIC90 (Citrobacter freundii) | MIC90 (Acinetobacter sp.) | MIC90 (Enterococcus faecalis [3]) | MIC90 (Bacteroides ovatus) | MIC90 [9] | MIC90 (Enterococcus faecalis [11]) | MIC90 (Staphylococcus aureus [12]) | MIC90 (Burkholderia cepacia)
0.06 µg/mL: MIC90 (Citrobacter koseri) | MIC50 (Enterobacter cloacae) | MIC90 (Shigella dysenteriae) | MIC [6] | MIC (Finegoldia magna)
0.015 µg/mL: MIC (Fusobacterium nucleatum) | MIC50 (Haemophilus influenzae [7]) | MIC90 (Haemophilus influenzae [7]) | MIC90 (Haemophilus influenzae [14]) | MIC (Fusobacterium sp.)
1 µg/mL: MIC90 (Klebsiella oxytoca) | MIC90 (Enterobacter cloacae) | MIC90 (Streptococcus pneumoniae [5]) | MIC90 (Escherichia coli) | MIC50 (Pseudomonas aeruginosa) | MIC50 (Streptococcus equinus) | MIC90 (Streptococcus equinus)
0.125 µg/mL: MIC50 (Corynebacterium jeikeium) | MIC (Staphylococcus warneri) | MIC50 [10] | MIC [13] | MIC50 (Staphylococcus aureus [17]) | MIC90 (Staphylococcus aureus [17])
0.5 µg/mL: MIC90 (Prevotella buccae) | MIC90 (Corynebacterium jeikeium) | MIC90 (Streptococcus pneumoniae [4]) | MIC90 (Prevotella corporis) | MIC90 (Hoylesella oralis) | MIC90 (Streptococcus pyogenes) | MIC50 (Streptococcus salivarius) | MIC90 (Streptococcus salivarius) | MIC50 (Streptococcus mitis) | MIC90 (Streptococcus mitis) | MIC50 (Streptococcus viridans) | MIC90 (Streptococcus viridans)
0.03 µg/mL: MIC50 (Citrobacter koseri) | MIC50 (Acinetobacter sp.) | MIC50 (Klebsiella oxytoca) | MIC50 (Shigella dysenteriae) | MIC50 (Escherichia coli)
64 µg/mL: MIC90 (Pseudomonas aeruginosa)
4 µg/mL: MIC50 (Bacteroides ovatus) | MIC50 [9] | MIC90 [10] | MIC50 (Staphylococcus aureus [15]) | MIC90 (Proteus mirabilis) | MIC50 (Burkholderia cepacia)
0.008 µg/mL: MIC90 (Neisseria meningitidis) | MIC50 (Haemophilus influenzae [14]) | MIC50 (Legionella pneumophila) | MIC90 (Legionella pneumophila)
32 µg/mL: MIC90 (Morganella morganii) | MIC90 (Corynebacterium sp.) | MIC90 [16]
2 µg/mL: MIC (Enterococcus faecium) | MIC50 [16]
0.25 µg/mL: MIC50 (Prevotella buccae) | MIC50 (Citrobacter freundii) | MIC50 (Morganella morganii) | MIC50 (Streptococcus agalactiae) | MIC90 (Streptococcus agalactiae) | MIC50 [2] | MIC90 [2] | MIC50 (Streptococcus pneumoniae [4]) | MIC50 (Corynebacterium sp.) | MIC50 (Streptococcus pneumoniae [5]) | MIC50 (Prevotella corporis) | MIC50 (Hoylesella oralis) | MIC50 (Streptococcus pyogenes) | MIC50 (Proteus mirabilis)
0.004 µg/mL: MIC50 (Neisseria meningitidis)
8 µg/mL: MIC (Enterococcus faecalis [1]) | MIC50 (Enterococcus faecalis [3]) | MIC (Staphylococcus aureus [8]) | MIC50 (Enterococcus faecalis [11]) | MIC50 (Staphylococcus aureus [12]) | MIC90 (Staphylococcus aureus [15])
